ChEMBL document CHEMBL4316659, “Selective Antiproliferative Withanolides from Species in the Genera Eriolarynx and Deprea” (J Nat Prod, 2019)

Assays:
[1] = Ratio of GI50 for antiproliferative activity against human hTERT-BJ cells incubated for 48 hrs by SRB assay to GI50 for antiproliferative activity against human WiDr cells incubated for 48 hrs by SRB assay; assay type: toxicity, cell-based; conditions: hTERT-BJ cells versus WiDr cells, read-out: RatioGI50
In short: (§1)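 Selectivity is GI50 in the nontumor BJ-hTERT fibroblasts divided by GI50 in each tumor line. All values come from the same 48 h SRB assay, with 0.01−100 μM serial dilutions.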

A549 = test: Antiproliferative activity against human A549 cells incubated for 48 hrs by SRB assay; assay type: functional; conditions: A549, 48 h
In short: (§2)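 Cells kept in RPMI 1640 with 5% FBS and 2 mM L-glutamine at 37 °C under 5% CO2. Seeded at 2500 (A549, HBL-100, HeLa, SW1573) or 5000 (T-47D, WiDr, BJ-hTERT) cells/well and left 24 h. Compounds added as serial dilutions (0.01−100 μM) for 48 h. SRB staining read at 530 and 620 nm. GI50 calculated by NCI formulas. Mean of at least two independent experiments ± SD.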

SW1573 [2] = test: Antiproliferative activity against human SW1573 cells incubated for 48 hrs by SRB assay; assay type: functional; conditions: SW1573, 48 h; in short: as §2
T47D = test: Antiproliferative activity against human T47D cells incubated for 48 hrs by SRB assay; assay type: functional; in short: as §2
[3] = Ratio of GI50 for antiproliferative activity against human hTERT-BJ cells incubated for 48 hrs by SRB assay to GI50 for antiproliferative activity against human SW1573 cells incubated for 48 hrs by SRB assay; assay type: toxicity, cell-based; conditions: hTERT-BJ cells versus SW1573 cells, read-out: RatioGI50; in short: as §1
WiDr = test: Antiproliferative activity against human WiDr cells incubated for 48 hrs by SRB assay; assay type: functional; in short: as §2
HBL-100 = test: Antiproliferative activity against human HBL100 cells incubated for 48 hrs by SRB assay; assay type: functional; conditions: HBL-100, 48 h; in short: as §2
HeLa = test: Antiproliferative activity against human HeLa cells incubated for 48 hrs by SRB assay; assay type: functional; in short: as §2
[4] = Ratio of GI50 for antiproliferative activity against human hTERT-BJ cells incubated for 48 hrs by SRB assay to GI50 for antiproliferative activity against human T47D cells incubated for 48 hrs by SRB assay; assay type: toxicity, cell-based; conditions: hTERT-BJ cells versus T47D cells, read-out: RatioGI50; in short: as §1
[5] = Ratio of GI50 for antiproliferative activity against human hTERT-BJ cells incubated for 48 hrs by SRB assay to GI50 for antiproliferative activity against human HeLa cells incubated for 48 hrs by SRB assay; assay type: toxicity, cell-based; conditions: hTERT-BJ cells versus HeLa cells, read-out: RatioGI50; in short: as §1
SW1573 [6] = test: (§3) Resistance factor, ratio of GI50 for Antiproliferative activity against human SW1573 cells over-expressing P-gp incubated for 48 hrs in presence of P-gp and CYP3A4/5 inhibitor verapamil by SRB assay to GI50 for antiproliferative activity against human SW1573 cells incubated for 48 hrs in presence of P-gp and CYP3A4/5 inhibitor verapamil by SRB assay; assay type: functional
In short: (§4)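 Resistance factor is GI50 in SW1573/Pgp divided by GI50 in wild-type SW1573. Both come from 48 h SRB assays, run with 10 μM verapamil (final) or without it.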

SW1573 [7] = test: Antiproliferative activity against human SW1573 cells over-expressing P-gp incubated for 48 hrs in presence of P-gp and CYP3A4/5 inhibitor verapamil by SRB assay; assay type: functional; conditions: SW1573, 48 h
In short: (§5)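 Wild-type SW1573 (2500 cells/well) and P-gp-overexpressing SW1573/Pgp (5000 cells/well) in RPMI 1640 with 5% FBS. Seeded 24 h, then exposed 48 h to serial dilutions (0.01−100 μM) with or without 10 μM verapamil (final) in the medium. Paclitaxel and vinblastine were reference drugs. SRB read at 530/620 nm. GI50 by NCI formulas, mean of at least two independent experiments ± SD.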

SW1573 [8] = test: as §3, with “absence” for “presence”; assay type: functional; in short: as §4
[9] = Antiproliferative activity against human hTERT-BJ cells incubated for 48 hrs by SRB assay; assay type: cell-based; in short: as §2
SW1573 [10] = test: Antiproliferative activity against human SW1573 cells over-expressing P-gp incubated for 48 hrs in absence of P-gp and CYP3A4/5 inhibitor verapamil by SRB assay; assay type: functional; conditions: SW1573, 48 h; in short: as §5
SW1573 [11] = test: Antiproliferative activity against human SW1573 cells incubated for 48 hrs in presence of P-gp and CYP3A4/5 inhibitor verapamil by SRB assay; assay type: functional; conditions: SW1573, 48 h; in short: as §5
SW1573 [12] = test: Antiproliferative activity against human SW1573 cells incubated for 48 hrs in absence of P-gp and CYP3A4/5 inhibitor verapamil by SRB assay; assay type: functional; conditions: SW1573, 48 h; in short: as §5
[13] = Ratio of GI50 for antiproliferative activity against human hTERT-BJ cells incubated for 48 hrs by SRB assay to GI50 for antiproliferative activity against human HBL100 cells incubated for 48 hrs by SRB assay; in short: as §1
[14] = Ratio of GI50 for antiproliferative activity against human hTERT-BJ cells incubated for 48 hrs by SRB assay to GI50 for antiproliferative activity against human A549 cells incubated for 48 hrs by SRB assay; in short: as §1

| GI50 (A549) [µM] | GI50 (SW1573 [2]) [µM] | GI50 (T47D) [µM] | GI50 (HeLa) [µM] | GI50 (SW1573 [7]) [µM] | GI50 (SW1573 [10]) [µM] | GI50 (SW1573 [11]) [µM] | GI50 (SW1573 [12]) [µM] | SMILES | selectivity ratio at 48 h [1] | selectivity ratio at 48 h [3] | GI50 (WiDr) [µM] | GI50 (HBL-100) [µM] | selectivity ratio at 48 h [4] | selectivity ratio at 48 h [5] | RatioGI50 (SW1573 [6]) | RatioGI50 (SW1573 [8]) | GI50 at 48 h [9] [µM] | RatioGI50 [13] | RatioGI50 [14] |
| --- | --- | --- | --- | --- | --- | --- | --- | --- | --- | --- | --- | --- | --- | --- | --- | --- | --- | --- | --- |
| > 10 | > 10 | > 10 | > 10 |  |  |  |  | C[C@]12C(=O)CC=CC1=C[C@H]1O[C@]3([C@@H]4C[C@]5(C)C(=O)O[C@H]4C[C@@]5(C)O)CC[C@@]4(O3)[C@H]1[C@@H]2CC[C@]4(C)O | 2 to 10 | 2 to 10 | > 10 | > 10 | 2 to 10 | 2 to 10 |  |  |  |  |  |
| > 10 | > 10 | > 10 | > 10 |  |  |  |  | C[C@]1(O)CC[C@H]2[C@H]3[C@H](O[C@]4([C@@H]5C[C@]6(C)C(=O)O[C@H]5C[C@@]6(C)O)CC[C@@]31O4)[C@@H](O)[C@]13O[C@H]1C=CC(=O)[C@]23C | 2 to 10 | 2 to 10 | > 10 | > 10 | 2 to 10 | 2 to 10 |  |  |  |  |  |
| > 10 | > 10 | > 10 | > 10 |  |  |  |  | CC1=C(CO)C(=O)O[C@@H]([C@]2(C)OC(O)[C@@]34CC[C@H]5[C@@H](CC=C6CC=CC(=O)[C@@]65C)[C@](O)(CC[C@H]23)O4)C1 (some centres undefined) | 2 to 10 | 2 to 10 | > 10 | > 10 | 2 to 10 | 2 to 10 |  |  |  |  |  |
| > 10 | 4.4 | 6.4 | 3.3 | 2.7 | 4.5 | 5.5 | 4.1 | C[C@]12C(=O)C=CC=C1[C@H](O)[C@H]1O[C@]3([C@@H]4C[C@]5(C)C(=O)O[C@H]4C[C@@]5(C)O)CC[C@@]4(O3)[C@H]1[C@@H]2CC[C@]4(C)O |  |  | > 10 | > 10 |  |  | 0.5 | 1.1 | 5.3 |  |  |
| > 10 | > 10 | > 10 | > 10 |  |  |  |  | CC1=C(C)C(=O)O[C@@H]([C@]2(C)OC(O)[C@]34CC[C@H]5[C@@H]([C@H](O)C=C6CC=CC(=O)[C@@]65C)[C@@H]3CC[C@H]24)C1 (some centres undefined) | 2 to 10 | 2 to 10 | > 10 | > 10 | 2 to 10 | 2 to 10 |  |  |  |  |  |
| 2.8 | 2.4 | 4.7 | 2.5 | 1.7 | 2.3 | 3.9 | 2.1 | CCO[C@@H]1O[C@@](C)([C@H]2CC(C)=C(C)C(=O)O2)[C@H]2CC[C@H]3[C@@H]4[C@@H](O)C=C5[C@@H](O)C=CC(=O)[C@]5(C)[C@H]4CC[C@]123 | 2 to 10 | 2 to 10 | 6.1 | 3.2 | 2 to 10 | 2 to 10 | 0.4 | 1.1 | > 10 | 2 - 10 | 2 - 10 |
| > 10 | > 10 | > 10 | > 10 |  |  |  |  | CC1=C(C)C(=O)O[C@@H]([C@](C)(O)[C@H]2CC[C@H]3[C@@H]4[C@@H](O)C=C5[C@@H](O)C=CC(=O)[C@]5(C)[C@H]4CC[C@]23CO)C1 | 2 to 10 | 2 to 10 | > 10 | > 10 | 2 to 10 | 2 to 10 |  |  |  |  |  |
|  |  |  |  | 0.001 | 2.05 | 0.0008 | 0.0009 | CC[C@]1(O)C[C@@H]2CN(CCc3c([nH]c4ccccc34)[C@@](C(=O)OC)(c3cc4c(cc3OC)N(C)[C@H]3[C@@](O)(C(=O)OC)[C@H](OC(C)=O)[C@]5(CC)C=CCN6CC[C@]43[C@@H]65)C2)C1 [VINBLASTINE] |  |  |  |  |  |  | 1.3 | 2388 |  |  |  |
| > 10 | > 10 | > 10 | > 100 |  |  |  |  | CC1=C(C)C(=O)O[C@@H]([C@]2(C)OC(O)[C@@]34CC[C@H]5[C@@H](CC=C6CC=CC(=O)[C@@]65C)[C@](O)(CC[C@H]23)O4)C1 (some centres undefined) | 2 to 10 | 2 to 10 | > 10 | > 10 | 2 to 10 | 2 to 10 |  |  |  |  |  |
| > 10 | > 10 | > 10 | > 10 |  |  |  |  | CC1=C(C)C(=O)O[C@@H]([C@]2(C)OC(O)[C@]34CC[C@H]5[C@@H]([C@H](O)C=C6C=CCC(=O)[C@@]65C)[C@@H]3CC[C@H]24)C1 (some centres undefined) | 2 to 10 | 2 to 10 | > 10 | > 10 | 2 to 10 | 2 to 10 |  |  |  |  |  |
| > 10 | 4.1 | > 10 | 5.3 | 3.2 | 3.2 | 4.2 | 3.4 | CC1=C(C)C(=O)O[C@@H]([C@](C)(O)[C@H]2CC[C@H]3[C@@H]4[C@@H](O)C=C5[C@@H](O)C=CC(=O)[C@]5(C)[C@H]4CC[C@]23C)C1 | 2 to 10 | 2 to 10 | > 10 | 4.8 | 2 to 10 | 2 to 10 | 0.8 | 0.9 | > 10 | 2 - 10 | 2 - 10 |
|  |  |  |  | 0.0042 | 0.196 | 0.0016 | 0.0015 | CC(=O)O[C@H]1C(=O)[C@@]2(C)[C@H]([C@H](OC(=O)c3ccccc3)[C@]3(O)C[C@H](OC(=O)[C@H](O)[C@@H](NC(=O)c4ccccc4)c4ccccc4)C(C)=C1C3(C)C)[C@]1(OC(C)=O)CO[C@@H]1C[C@@H]2O [PACLITAXEL] |  |  |  |  |  |  | 2.6 | 128 |  |  |  |
| > 10 | > 10 | > 10 | > 10 |  |  |  |  | C[C@]12C(=O)C=CCC1=C[C@H]1O[C@]3([C@@H]4C[C@]5(C)C(=O)O[C@H]4C[C@@]5(C)O)CC[C@@]4(O3)[C@H]1[C@@H]2CC[C@]4(C)O | 2 to 10 | 2 to 10 | > 10 | > 10 | 2 to 10 | 2 to 10 |  |  | > 10 | 2 - 10 | 2 - 10 |
| > 10 | > 10 | > 10 | > 10 |  |  |  |  | CC1=C(C)C(=O)O[C@@H]([C@]2(C)OC(O)[C@]34CC[C@H]5[C@@H]([C@@H](O)C=C6[C@@H](O)C=CC(=O)[C@@]65C)[C@@H]3CC[C@H]24)C1 (mixture of isomers) | 2 to 10 | 2 to 10 | > 10 | > 10 | 2 to 10 | 2 to 10 |  |  | > 10 | 2 - 10 | 2 - 10 |
